PTK2B oligo ant = Pyk2 (human) oligomerization antagonism; Q293 cells, Pyk2 FERM NanoBiT luminescence; hits give low values; z-score (the deposit names both 25 µM and 10 µM); actives 0.83% (n = 99,000); AID 1347419;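 active = Z-score of -3 or lower, scaled per plate to the spread of control and sample wells; inactive = z-score above -3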;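 note: negative z-score means lost luminescence so less FERM oligomerization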
Ecoli tolC = blocks growth of E. coli BW25113 tolC mutant; AID 573; growth inhibition, % at 10 µM (by protocol); OD615; actives 2.2% (n = 65,000);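 active = growth inhibition at or above a cutoff equal to the mean over every tested compound plus 3 SD, cut at about 60% in these data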;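 note: growth measured after 20 h incubation at 37 °C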
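Signal: optical density read at 615 nm; Assay system: E. coli ΔtolC::kan strain BW25113; Times: 20 h incubation with compound, 37 °C; Dosing: 10 µM final, single dose.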
Mac1 fbg enh = enhancers of human CD11b/CD18 binding to fibrinogen; P05107+P11215; activation, % at 10 µM; K562 CD11b/CD18 adhesion to fibrinogen, ATPlite luminescence; actives 0.07% (n = 93,000);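 active = 10 µM primary screen giving 50% or more activity, confirmed by 40% or more on retest at that dose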
Target sequence (P05107 whole entry, looked up, other chains not shown): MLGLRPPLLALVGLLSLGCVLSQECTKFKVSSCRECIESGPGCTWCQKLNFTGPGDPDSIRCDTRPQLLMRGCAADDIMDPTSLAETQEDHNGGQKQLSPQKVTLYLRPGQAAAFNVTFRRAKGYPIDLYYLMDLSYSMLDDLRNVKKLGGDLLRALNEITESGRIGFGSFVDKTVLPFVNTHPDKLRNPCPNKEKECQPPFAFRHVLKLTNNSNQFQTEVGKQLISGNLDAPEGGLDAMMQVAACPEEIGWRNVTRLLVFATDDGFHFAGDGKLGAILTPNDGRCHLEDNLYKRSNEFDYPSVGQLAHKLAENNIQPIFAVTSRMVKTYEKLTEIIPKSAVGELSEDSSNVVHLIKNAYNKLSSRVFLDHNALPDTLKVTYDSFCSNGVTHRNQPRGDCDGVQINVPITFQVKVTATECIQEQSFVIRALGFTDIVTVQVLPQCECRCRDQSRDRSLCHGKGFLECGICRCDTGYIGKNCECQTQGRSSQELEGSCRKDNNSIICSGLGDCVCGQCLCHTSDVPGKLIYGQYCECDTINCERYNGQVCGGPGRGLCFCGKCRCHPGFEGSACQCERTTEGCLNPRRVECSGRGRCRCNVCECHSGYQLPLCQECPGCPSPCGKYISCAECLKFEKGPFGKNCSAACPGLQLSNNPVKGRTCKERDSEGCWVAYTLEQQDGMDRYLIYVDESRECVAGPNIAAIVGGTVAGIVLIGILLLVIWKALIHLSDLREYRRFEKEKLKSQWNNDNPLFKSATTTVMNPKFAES
Mac1 fbg inh = blocks human CD11b/CD18 adhesion to fibrinogen; K562 CD11b/CD18 adhesion to fibrinogen, ATPlite luminescence; Mn2+ added to activate the integrin; inhibition, % at 10 µM; actives 0.54% (n = 93,000);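 active = primary inhibition of 50% or more at 10 µM, then 40% or more on retest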
Ecoli WT expand = E. coli BW25113 growth inhibition, expanded screen | OD600 absorbance | growth inhibition, % at 100 µM | actives 0.15% (n = 98,000) | AID 710;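 active = growth inhibition above about 50% at one test dose, limit read from the data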;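 note: growth measured after 20 h incubation at 37 °C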
* = called active by the depositor; . = not tested or not shown. Only some compounds are listed: those with a hit (about 2.3% of all), similar ones and a draw of the others.

SMILES	PTK2B oligo ant	Ecoli tolC	Mac1 fbg enh	Mac1 fbg inh	Ecoli WT expand
O=C(N/N=C/c1ccc([N+](=O)[O-])o1)c1cc(-c2ccncc2)nc2ccccc12	0.74	.	.	.	-4
Cn1c(CSc2nc3ccccc3s2)n[nH]c1=S	-0.08	29	-2	-64	17
O=C(C1CCCN(Cc2ccccc2Br)C1)N1CCCCC1 (stereo unspecified)	0.17	0	-2	-9	2
Cc1ccc(S(=O)(=O)N(CCC(=O)O)Cc2ccc(Cl)cc2)cc1	0.46	.	-2	-4	-5
CCOc1ccc(OCCSc2nnnn2C2CCCCC2)cc1	-1.2	65*	-3	12	-2
Cc1ccc2nc(NC(=O)CNS(=O)(=O)c3ccc(Br)s3)sc2c1	-0.31	61*	-4	1	-12
O=C1c2ccccc2C(=O)N1CCC(c1ccc(F)cc1)c1ccco1 (stereo unspecified)	-0.87	77*	13	-8	4
COc1cc(C2Nc3ccc4ncccc4c3C3=C2C(=O)CCC3)ccc1O (stereo unspecified)	-0.24	11	-3	-10	3
O=C(NC1CCCCC1)C(c1ccc2ncccc2c1)N(Cc1ccccc1)C(=O)c1cccs1 (stereo unspecified)	-4*	.	10	-7	-6
CCN(CC)c1ccc(C(=O)OCc2cc(=O)oc3cc(O)ccc23)cc1	-3.1*	.	.	.	-16
Cc1noc(NS(=O)(=O)c2ccc(NC(=O)COc3ccc(Cl)cc3Cl)cc2)c1C	-0.11	63*	-4	10	5
COc1ccc(CCN(C)Cc2ccc(OC)c(OCc3ccccc3)c2)cc1OC	1.6	.	-3	-2	8
COc1cccc(CNCCSc2nnnn2C)c1OC	0.16	.	-4	-3	-1
CCN1C(=O)C(C)S/C1=N\S(=O)(=O)c1ccc(Cl)s1 (stereo unspecified)	-1.1	8	-2	-4	5
CCC(Sc1nnnn1-c1ccccc1)C(=O)Nc1nc2ccccc2s1 (stereo unspecified)	-2.1	74*	.	.	-38
Cc1cccc(NC(=S)N(CCN(C)C)C(C)c2ccccn2)c1 (stereo unspecified)	1.2	.	-3	0	3
O=C(Nc1c(F)cccc1F)c1cnc(N2CCN(c3ccccn3)CC2)c2ccccc12	-3.6*	.	-2	7	-8
O=C(CN1CCCc2ccccc21)N/N=C/c1c(O)ccc2ccccc12	.	.	-9	8	.
COCCn1c(-c2ccc(Cl)cc2)cnc1SCC(=O)NCCc1ccc(OC)c(OC)c1	.	.	-2	53*	.
Cc1nn(-c2ccccc2)c(Cl)c1C(=O)Nc1nnc(C2CCCC2)s1	-0.61	100*	6	16	-22
Cc1ccc(NC(=O)CN(C)C(=O)CSc2nc3ccccc3o2)cc1	-0.72	.	.	.	-8
N#Cc1c(NC(=O)c2ccc(Cn3cc(Br)cn3)o2)sc2c1CCCCCC2	-0.25	61*	-5	100	-16
COc1ccc(Oc2cn[nH]c2-c2ccc(O)cc2O)cc1	-3.5*	94*	-6	19	22
COc1cccc(C(=O)Nc2nnc(-c3ccc(Cl)cc3)o2)c1	.	100*	.	.	.
CSc1ccc(S(=O)(=O)Nc2ccc3c(c2)OCCO3)cc1	.	29	-4	46	5
SMILES	PTK2B oligo ant	Ecoli tolC	Mac1 fbg enh	Mac1 fbg inh	Ecoli WT expand
CCOC(=O)c1ccc(N2C(=O)c3n[nH]c(C)c3C2c2ccc(OC)cc2)cc1 (stereo unspecified)	-2.8	13	1	50	3
Cc1cccc2cc(CN(Cc3ccco3)C(=O)NC3CCCCC3)c(=O)[nH]c12	-1.6	64*	-3	-4	-7
COC(=O)C(C)Sc1nnc(Cc2cc(=O)[nH]c(=O)[nH]2)n1-c1ccc(OC)cc1 (stereo unspecified)	.	-2	0	-19	-2
CCOC(=O)c1nnn(-c2nonc2-n2cccc2)c1CN1CCC(C)CC1	-0.34	70*	.	.	4
Cc1cc(N2CCN(S(=O)(=O)c3ccc(Cl)cc3)CC2)c2ccccc2n1	-0.55	37	-8	85*	3
COc1ccc(N2C(=O)c3ccccc3NC2c2ccc(OC)c(COc3ccccn3)c2)cc1 (stereo unspecified)	.	.	-1	6	.
Cc1[nH]nc(-c2ccc(O)cc2O)c1-c1ccc(Cl)cc1	-1.1	100*	.	.	30
c1ccc(-n2nnnc2SCc2cccc3nsnc23)cc1	-0.54	24	2	-9	-12
Cc1cc(C)n(Cc2ccc(Cl)c(Cl)c2)c(=O)c1S(=O)(=O)c1ccccc1	-0.2	.	-2	-4	-5
COc1ccc(C2c3sc(=O)[nH]c3SC3C4CCC(C4)C23)cc1 (stereo unspecified)	-0.53	100*	-1	-36	-8
CO[C@@]1(NC(=O)Cc2cccs2)C(=O)N2C(C(=O)O)=C(COC(N)=O)CS[C@@H]21	.	100*	.	.	.
CCc1nnc(NC(=O)C2Cc3ccccc3CN2S(=O)(=O)c2cccs2)s1 (stereo unspecified)	-1.7	19	25	-6	-6
CCOC(=O)c1c(NC(=O)c2cccnc2)sc(C)c1C	-0.61	.	.	.	10
COc1ccc(-c2[nH]ncc2-c2cnn(-c3ccccc3)c2)c(O)c1	0.2	93*	-5	-8	1
O=c1[nH]c2ccc(Cl)cc2c(-c2ccccc2)c1N1CCOCC1	.	3	-4	10	-2
Fc1ccccc1OCCSc1nnnn1-c1ccccc1	-2.6	49	1	-2	1
CCN(CC)S(=O)(=O)c1ccc2oc(C(=O)NCc3ccc(C)cc3)c(C)c2c1	-0.88	.	-4	18	-14
CN1C(=O)C2(OCC(COc3ccc(Cl)cc3)O2)c2ccccc21 (stereo unspecified)	-2.4	71*	-3	16	-8
COc1ccc2nc(NC(=O)C3CCCN(S(=O)(=O)c4cccs4)C3)sc2c1 (stereo unspecified)	-0.39	68*	3	2	-6
CCOC(=O)c1c(C)n(OCc2ccccc2)c2ccc3c(no[n+]3[O-])c12	-0.38	1	8	2	-7
COc1ccc(C(=O)Nc2cc(C)c3c(=O)oc4ccccc4c3n2)cc1	.	.	8	14	-18
C=CCn1c(=O)n(CCOC)c(=O)c2sc3ccccc3c21	.	16	-3	2	1
COc1ccc(-c2noc(CCC(=O)N3CCN(c4cc(C)ccc4C)CC3)n2)cc1	1.3	56	-4	-6	-4
Cc1cccc(OCCC(=O)Nc2c(C)n(C)n(-c3ccccc3)c2=O)c1	1.4	-10	-3	-10	-1
Cc1ccc(-n2nnnc2-c2cnc(-c3cccnc3)nc2C(F)(F)F)cc1	-1.9	.	-2	16	4
COc1cc(NS(=O)(=O)c2ccc(NC(=O)COc3ccccc3Cl)cc2)nc(OC)n1	.	71*	-2	-27	-8
COc1ccc(NC(=O)c2cc3c(=O)n(C)c4ccccc4c3n2C)cc1OC	.	75*	-4	0	-3
CC(=O)Oc1ccc2c(c1)cc(C)n2C	0.54	.	.	.	.

Screens (PubChem)
